{"data": "Experimental data gathered from unrelated publications", "NOX5": "NADPH oxidase 5 (NOX5, Homo sapiens, UniProt Q96PH1)", "PIK3CA": "Phosphatidylinositol 4,5-bisphosphate 3-kinase catalytic subunit alpha isoform (PIK3CA, Homo sapiens, UniProt P42336)", "Histone acetyltransferase KAT6B": "Histone acetyltransferase KAT6B (Homo sapiens, UniProt Q8WYB5)", "KDR": "Vascular endothelial growth factor receptor 2 (KDR, Homo sapiens, UniProt P35968)", "PIK3CB": "Phosphatidylinositol 4,5-bisphosphate 3-kinase catalytic subunit beta isoform (PIK3CB, Homo sapiens, UniProt P42338)", "DNA polymerase catalytic subunit": "DNA polymerase catalytic subunit (Human cytomegalovirus, UniProt P08546)", "note": "Protocols differ between the studies behind these lines."}
{"SMILES": "C[C@H]1COC2=C1C(=O)C(=O)c1c2ccc2c1CCCC2(C)C", "target": "NOX5", "effect on": "enzyme activity", "action": "inhibitor", "IC50 [nM]": 4300}
{"SMILES": "COc1cc2ncnc(Nc3ccc4c(c3)/C(=C/c3cccc(Cl)c3)C(=O)N4C)c2cc1OC", "target": "PIK3CA", "effect on": "enzyme activity", "action": "inhibitor", "method": "ADP detection", "IC50 [nM]": 121}
{"SMILES": "O=c1oc(-c2cccnc2)nc2ccccc12", "target": "Cathepsin G (CTSG, Homo sapiens, UniProt P08311)", "effect on": "enzyme activity", "action": "inhibitor", "method": "absorbance", "pH": "pH 7.4", "IC50 [nM]": 4900}
{"SMILES": "c1ccc2c(c1)CCC[C@H]2Nc1nc2ccccc2[nH]1", "target": "Transient receptor potential cation channel subfamily M member 7 (Trpm7, Mus musculus, UniProt Q923J1)", "effect on": "calcium signal", "IC50 [nM]": 1130}
{"SMILES": "CCCOc1ccc2cc(C(=O)NS(=O)(=O)c3ccccc3-c3ccccc3)oc2c1", "target": "Histone acetyltransferase KAT6B", "effect on": "enzyme activity", "action": "inhibitor", "method": "TR-FRET", "IC50 [nM]": 12200}
{"SMILES": "CC(=NNC(=O)c1ccncc1)c1ccc(Nc2nnc(-c3ccc(Cl)cc3)c3ccccc23)cc1", "target": "KDR", "effect on": "cell-free assay", "action": "inhibitor", "IC50 [nM]": 148}
{"SMILES": "Cc1cc(Br)cc2oc(C(=O)NS(=O)(=O)c3ccccc3-c3ccccc3)cc12", "target": "Histone acetyltransferase KAT6B", "effect on": "enzyme activity", "action": "inhibitor", "method": "TR-FRET", "IC50 [nM]": 150}
{"SMILES": "COc1cc2ncnc(N(C)c3ccc4c(c3)/C(=C/c3cccc(Cl)c3)C(=O)N4C)c2cc1OC", "target": "PIK3CB", "effect on": "enzyme activity", "action": "inhibitor", "method": "ADP detection", "IC50 [nM]": 103}
{"SMILES": "CC1(F)CN(C(=O)Cn2c(=O)c(C(=O)NCc3ccc(Cl)cc3)cc3nc(N4CCCC4=O)cnc32)C1", "target": "DNA polymerase catalytic subunit", "effect on": "enzyme activity", "action": "inhibitor", "IC50 [nM]": 207}
{"SMILES": "CC(=NNC(N)=S)c1ccc(Nc2nnc(-c3ccc(Cl)cc3)c3ccccc23)cc1", "target": "KDR", "effect on": "cell-free assay", "action": "inhibitor", "IC50 [nM]": 375}
{"SMILES": "Cc1nc(Nc2ccc3c(c2)C(C)(C)C(=O)N3)c2ccccc2n1", "target": "PIK3CB", "effect on": "enzyme activity", "action": "inhibitor", "method": "ADP detection", "IC50 [nM]": 153}
{"SMILES": "CCOc1cccc(-c2ccccc2)c1S(=O)(=O)NC(=O)c1cc2c(C)cc(OC)cc2o1", "target": "Histone acetyltransferase KAT6B", "effect on": "enzyme activity", "action": "inhibitor", "method": "TR-FRET", "IC50 [nM]": 51}
{"SMILES": "Cc1nc(Nc2ccc3c(c2)C(C)(C)C(=O)N3C)c2ccccc2n1", "target": "PIK3CA", "effect on": "enzyme activity", "action": "inhibitor", "method": "ADP detection", "IC50 [nM]": 164}
{"SMILES": "COc1cc(C)c2cc(C(=O)NS(=O)(=O)c3cccc4ccc(C)nc34)oc2c1", "target": "Histone acetyltransferase KAT6B", "effect on": "enzyme activity", "action": "inhibitor", "method": "TR-FRET", "IC50 [nM]": 22}
{"SMILES": "Cc1nc(N(C)c2ccc3c(c2)/C(=C/c2ccccc2Cl)C(=O)N3C)c2ccccc2n1", "target": "PIK3CB", "effect on": "enzyme activity", "action": "inhibitor", "method": "ADP detection", "IC50 [nM]": 117}
{"SMILES": "CC1(C)CN(C(=O)Cn2c(=O)c(C(=O)NCc3ccc(Cl)cc3)cc3nccnc32)C1", "target": "DNA polymerase catalytic subunit", "effect on": "enzyme activity", "action": "inhibitor", "IC50 [nM]": 2260}
{"SMILES": "CCCOc1ccccc1S(=O)(=O)NC(=O)c1cc2c(C)cc(OC)cc2o1", "target": "Histone acetyltransferase KAT6B", "effect on": "enzyme activity", "action": "inhibitor", "method": "TR-FRET", "IC50 [nM]": 61}
{"SMILES": "Cc1coc2c1C(=O)C(=O)c1c-2ccc2c(C)cccc12", "target": "NOX5", "effect on": "enzyme activity", "action": "inhibitor", "IC50 [nM]": 3900}
